Experimental data published in ChEMBL document CHEMBL1221342, “Synthesis and in vitro antitumor activity of new 4,5-dihydropyrazole derivatives” (Bioorg Med Chem, 2010).

Tests used:
[1] = test system: OVCAR-4; assay: Growth inhibition of human OVCAR4 cells after 48 hrs by SRB assay; type: functional; settings: OVCAR-4, 48 h
Outline: (§1)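 NCI 60-cell-line screen. Cells grown in RPMI1640 with 5% fetal calf serum and 2 mM L-glutamine, with inoculum density set by cell line. Preincubated 24 h, then given compound in DMSO at 10^-4 to 10^-8 M (five 10-fold steps) for 48 h continuous exposure. Growth measured by SRB protein assay. GI50, TGI and LC50 reported as –log molar.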

[2] = test system: KM12; assay: Growth inhibition of human KM12 cells after 48 hrs by SRB assay; type: functional; settings: KM12, 48 h; outline: as §1
[3] = test system: T47D; assay: Growth inhibition of human T47D cells after 48 hrs by SRB assay; type: functional; settings: read-out: pTGI (converted); outline: as §1
[4] = test system: SR; assay: Growth inhibition of human SR cells after 48 hrs by SRB assay; type: functional; outline: as §1
[5] = test system: SF-268; assay: Growth inhibition of human SF268 cells after 48 hrs by SRB assay; type: functional; settings: SF-268, 48 h; outline: as §1
[6] = test system: MDA-MB-435; assay: Growth inhibition of human MDA-MB-435 cells after 48 hrs by SRB assay; type: functional; settings: MDA-MB-435, 48 h; outline: as §1
[7] = test system: NCI-H460; assay: Cytotoxicity against human NCI-H460 cells after 72 hrs by SRB assay; type: functional, cell-based; settings: NCI-H460, 72 h
Outline: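 NCI-H460 (ATCC) cells seeded in 96-well plates in growth medium. Scalar drug concentrations added 24 h after plating, then 72 h exposure. Surviving cells stained with sulforhodamine B, OD read at 570 nm. IC50 (50% growth inhibition) fitted from dose–response curves. Mean ± SE of at least three independent experiments.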

[8] = test system: SW-620; assay: Growth inhibition of human SW620 cells after 48 hrs by SRB assay; type: functional; settings: SW-620, 48 h; outline: as §1
[9] = test system: HT-29; assay: Growth inhibition of human HT-29 cells after 48 hrs by SRB assay; type: functional; settings: HT-29, 48 h; outline: as §1
[10] = test system: DU-145; assay: Growth inhibition of human DU145 cells after 48 hrs by SRB assay; type: functional; settings: DU-145, 48 h; outline: as §1
[11] = test system: OVCAR-8; assay: Growth inhibition of human OVCAR8 cells after 48 hrs by SRB assay; type: functional; settings: OVCAR-8, 48 h; outline: as §1
[12] = test system: CAKI-1; assay: Growth inhibition of human Caki1 cells after 48 hrs by SRB assay; type: functional; settings: CAKI-1, 48 h; outline: as §1
[13] = Growth inhibition of human […] cells after 48 hrs by SRB assay; type: functional; outline: as §1
[14] = test system: NCI-H460; assay: Growth inhibition of human NCI-H460 cells after 48 hrs by SRB assay; type: functional; settings: NCI-H460, 48 h; outline: as §1
[15] = test system: CCRF-CEM; assay: Growth inhibition of human CCRF-CEM cells after 48 hrs by SRB assay; type: functional; outline: as §1
[16] = test system: HOP-62; assay: Growth inhibition of human HOP62 cells after 48 hrs by SRB assay; type: functional; settings: HOP-62, 48 h; outline: as §1
[17] = Growth inhibition of human Hs 578T cells after 48 hrs by SRB assay; type: functional; outline: as §1
[18] = test system: 786-0; assay: Growth inhibition of human 786-0 cells after 48 hrs by SRB assay; type: functional; settings: 786-0, 48 h; outline: as §1
[19] = test system: EKVX; assay: Growth inhibition of human EKVX cells after 48 hrs by SRB assay; type: functional; outline: as §1
[20] = test system: MCF7; assay: Growth inhibition of human MCF7 cells after 48 hrs by SRB assay; type: functional; settings: MCF7, 48 h; outline: as §1
[21] = test system: MOLT-4; assay: Growth inhibition of human MOLT4 cells after 48 hrs by SRB assay; type: functional; settings: MOLT-4, 48 h; outline: as §1
[22] = test system: HCT-15; assay: Growth inhibition of human HCT15 cells after 48 hrs by SRB assay; type: functional; settings: HCT-15, 48 h; outline: as §1
[23] = test system: SNB-75; assay: Growth inhibition of human SNB75 cells after 48 hrs by SRB assay; type: functional; settings: SNB-75, 48 h; outline: as §1
[24] = test system: NCI-H322M; assay: Growth inhibition of human NCI-H322M cells after 48 hrs by SRB assay; type: functional; outline: as §1
[25] = test system: HL-60(TB); assay: Growth inhibition of human HL-60(TB) cells after 48 hrs by SRB assay; type: functional; settings: HL-60, 48 h
Outline: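 NCI 60-cell-line screen: cells grown in RPMI1640 with 5% fetal calf serum and 2 mM L-glutamine, preincubated 24 h, then exposed to compound in DMSO at five concentrations (10^-4 to 10^-8 M) for 48 h continuous exposure. Growth estimated by sulforhodamine B protein assay; reported as pGI50 (-log molar concentration inhibiting net cell growth by 50%).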

[26] = test system: OVCAR-3; assay: Growth inhibition of human OVCAR-3 cells after 48 hrs by SRB assay; type: functional; settings: OVCAR-3, 48 h; outline: as §1
[27] = test system: IGROV-1; assay: Growth inhibition of human IGROV1 cells after 48 hrs by SRB assay; type: functional; settings: IGROV-1, 48 h; outline: as §1
[28] = test system: NCI/ADR-RES; assay: Growth inhibition of human NCI/ADR-RES cells after 48 hrs by SRB assay; type: functional; outline: as §1
[29] = test system: PC-3; assay: Growth inhibition of human PC3 cells after 48 hrs by SRB assay; type: functional; settings: PC-3, 48 h; outline: as §1
[30] = test system: HCT-116; assay: Growth inhibition of human HCT116 cells after 48 hrs by SRB assay; type: functional; settings: HCT-116, 48 h; outline: as §1
[31] = test system: SF-295; assay: Growth inhibition of human SF295 cells after 48 hrs by SRB assay; type: functional; settings: SF-295, 48 h; outline: as §1
[32] = test system: Malme-3M; assay: Growth inhibition of human MALME-3M cells after 48 hrs by SRB assay; type: functional; outline: as §1
[33] = test system: A498; assay: Growth inhibition of human A498 cells after 48 hrs by SRB assay; type: functional; settings: A498, 48 h; outline: as §1

## CCN(CC)c1ccc(C2CC(c3cc(OC)c(OC)c(OC)c3)=NN2)cc1 (stereo not drawn)
[1]
  GI50: 1000 nM
[1]; read-out: pTGI (converted)
  TGI: > 100 µM
[2]
  GI50: 398 nM
[2]; read-out: pTGI (converted)
  TGI: > 100 µM
[3]
  TGI: > 100 µM
[4]
  GI50: 251 nM
[4]; read-out: pTGI (converted)
  TGI: 1000 nM
[5]
  GI50: 794 nM
[6]
  GI50: 158 nM
[6]; read-out: pTGI (converted)
  TGI: 316 nM
[7]
  IC50: 300 nM
[8]
  GI50: 398 nM
[8]; read-out: pTGI (converted)
  TGI: > 100 µM
[9]
  GI50: 316 nM
[9]; read-out: pTGI (converted)
  TGI: > 100 µM
[10]
  GI50: 398 nM
[10]; read-out: pTGI (converted)
  TGI: 1580 nM
[11]
  GI50: 398 nM
[11]; read-out: pTGI (converted)
  TGI: 7.94 µM
[12]
  GI50: 200 nM
[12]; read-out: pTGI (converted)
  TGI: 794 nM
[13]
  GI50: 398 nM
[13]; read-out: pTGI (converted)
  TGI: 3.98 µM
[14]
  GI50: 316 nM
[14]; read-out: pTGI (converted)
  TGI: 12.6 µM
[15]
  GI50: 200 nM
[15]; read-out: pTGI (converted)
  TGI: 631 nM
[16]
  GI50: 316 nM
[16]; read-out: pTGI (converted)
  TGI: 3.98 µM
[17]
  GI50: 251 nM
[17]; read-out: pTGI (converted)
  TGI: 631 nM
[18]
  GI50: 158 nM
[18]; read-out: pTGI (converted)
  TGI: 501 nM
[19]
  GI50: 398 nM
[19]; read-out: pTGI (converted)
  TGI: 794 nM
[20]
  GI50: 158 nM
[20]; read-out: pTGI (converted)
  TGI: 1580 nM
[21]
  GI50: 1260 nM
[21]; read-out: pTGI (converted)
  TGI: 5.01 µM
[22]
  GI50: 631 nM
[22]; read-out: pTGI (converted)
  TGI: > 100 µM
[23]
  GI50: 200 nM
[23]; read-out: pTGI (converted)
  TGI: 631 nM
[24]
  GI50: > 100 µM
[24]; read-out: pTGI (converted)
  TGI: > 100 µM
[25]
  GI50: 251 nM
[25]; read-out: pTGI (converted)
  TGI: 2000 nM
[26]
  GI50: 398 nM
[26]; read-out: pTGI (converted)
  TGI: > 100 µM
[27]
  GI50: 316 nM
[27]; read-out: pTGI (converted)
  TGI: 6.31 µM
[28]
  GI50: 501 nM
[28]; read-out: pTGI (converted)
  TGI: > 100 µM
[29]
  GI50: 316 nM
[29]; read-out: pTGI (converted)
  TGI: 63.1 µM
[30]
  GI50: 251 nM
[30]; read-out: pTGI (converted)
  TGI: 1000 nM
[31]
  GI50: 100 nM
[31]; read-out: pTGI (converted)
  TGI: 316 nM
[32]
  GI50: 20 µM
[32]; read-out: pTGI (converted)
  TGI: > 100 µM
[33]
  GI50: 398 nM
[33]; read-out: pTGI (converted)
  TGI: 794 nM
